# Reference: ChEMBL document CHEMBL1921697, “Antifungal activity of 2α,3β-functionalized steroids stereoselectively increases with the addition of oligosaccharides” (Bioorg Med Chem Lett, 2011)
# Legend:
# [1] = system: Candida albicans; test: Antifungal activity against Candida albicans ATCC 10231 assessed as growth inhibition after 48 hrs by broth microdilution relative to control; type: functional
# Procedure, shortened: (§1)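 Broth microdilution against yeast; incubation at 35 °C for 48 h. Growth read by visual turbidity versus antifungal-free control wells and by absorbance at 530 nm. MIC₅₀ taken as the lowest level giving a prominent visual decrease in turbidity plus >50% growth reduction versus no-antifungal controls. Values in µg/mL; partial inhibition (e.g. 25%) noted where below threshold.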
# [2] = system: Nakaseomyces glabratus; test: Antifungal activity against Candida glabrata ATCC 48435 assessed as growth inhibition after 48 hrs by broth microdilution relative to control; type: functional; procedure, shortened: as §1
# [3] = system: Cryptococcus neoformans; test: Antifungal activity against Cryptococcus neoformans ATCC 36556 assessed as growth inhibition after 48 hrs by broth microdilution relative to control; type: functional; procedure, shortened: as §1
# [4] = system: Cryptococcus neoformans; test: Antifungal activity against Cryptococcus neoformans ATCC 36556 after 48 hrs by broth microdilution technique; type: functional; settings: ATCC 36556, 48 h; procedure, shortened: as §1
# [5] = system: Nakaseomyces glabratus; test: Antifungal activity against Candida glabrata ATCC 48435 after 48 hrs by broth microdilution technique; type: functional; settings: ATCC 48435, 48 h; procedure, shortened: as §1
# [6] = system: Vero; test: Cytotoxicity against african green monkey Vero cells after 24 hrs by MTT assay; type: cell-based; settings: chlorocebus sabaeus
# Procedure, shortened: (§2)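 Tetrazolium (MTT-type) proliferation assay on noncancerous Vero and rabbit skin cells. Compounds diluted in media to 200, 100, 50 and 25 µg/ml; 24 h exposure at 37 °C, 5% CO₂. Dye added for 1–4 h, then stop solution 1 h at room temperature; formazan read at 570 nm. Viability given as % of 1% DMSO no-drug wells; saponin as cell-death control; triplicate, mean ± SD.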
# [7] = Cytotoxicity against Sylvilagus floridanus CCL68 cells after 24 hrs by MTT assay; type: cell-based; procedure, shortened: as §2
Structure (SMILES),growth inhibition (GI) [1],growth inhibition (GI) [2],growth inhibition (GI) [3],MIC50 [4],MIC50 [5],Activity [6],Activity [7]
CC(C)CCC[C@@H](C)[C@H]1CC[C@H]2[C@@H]3CC[C@H]4C[C@@H](O[C@H]5O[C@H](CO)[C@@H](O[C@H]6O[C@H](CO)[C@@H](O)[C@H](O)[C@H]6O)[C@H](O)[C@H]5O)CC[C@]4(C)[C@H]3CC[C@]12C,<50%,<50%,<50%,,,,
C[C@@H]1CC[C@]2(C[C@H]3C[C@H]4[C@@H]5CC[C@H]6C[C@@H](O[C@@H]7O[C@H](CO)[C@@H](O)[C@H](O)[C@H]7O)[C@H](O)C[C@]6(C)[C@H]5CC[C@]4(C)[C@H]3[C@@H]2C)OC1,<50%,<50%,<50%,,,,
CC(C)CCC[C@@H](C)[C@H]1CC[C@H]2[C@@H]3CC[C@H]4C[C@@H](O[C@H]5O[C@H](CO)[C@@H](O[C@H]6O[C@H](CO)[C@@H](O)[C@H](O)[C@H]6O)[C@H](O)[C@H]5O)[C@H](O)C[C@]4(C)[C@H]3CC[C@]12C,<50%,<50%,<50%,,,,
C[C@@H]1CC[C@@]2(OC1)O[C@H]1C[C@H]3[C@@H]4CC[C@H]5C[C@@H](O[C@H]6O[C@H](CO)[C@@H](O)[C@H](O)[C@H]6O)[C@H](O)C[C@]5(C)[C@H]4CC[C@]3(C)[C@H]1[C@@H]2C,<50%,<50%,<50%,,,,
CC(C)CCC[C@@H](C)[C@H]1CC[C@H]2[C@@H]3CC[C@H]4C[C@@H](O[C@@H]5O[C@H](CO)[C@@H](O[C@H]6O[C@H](CO)[C@@H](O)[C@H](O)[C@H]6O)[C@H](O)[C@H]5O)[C@H](O)C[C@]4(C)[C@H]3CC[C@]12C,<50%,<50%,,32 µg/mL,,,
CC(C)CCC[C@@H](C)[C@H]1CC[C@H]2[C@@H]3CC[C@H]4C[C@@H](O[C@@H]5O[C@H](CO)[C@@H](O[C@H]6O[C@H](CO)[C@@H](O)[C@H](O)[C@H]6O)[C@H](O)[C@H]5O)CC[C@]4(C)[C@H]3CC[C@]12C,<50%,,,4 µg/mL,4 µg/mL,Non-toxic,Non-toxic
CC(C)CCC[C@@H](C)[C@H]1CC[C@H]2[C@@H]3CC[C@H]4C[C@@H](O)[C@H](O)C[C@]4(C)[C@H]3CC[C@]12C,<50%,<50%,25%,32 µg/mL,,,
CC(C)CCC[C@@H](C)[C@H]1CC[C@H]2[C@@H]3CC[C@H]4C[C@@H](O[C@@H]5O[C@H](CO)[C@@H](O)[C@H](O)[C@H]5O)CC[C@]4(C)[C@H]3CC[C@]12C,<50%,<50%,<50%,,,,
CC(C)CCC[C@@H](C)[C@H]1CC[C@H]2[C@@H]3CC[C@H]4C[C@@H](O[C@@H]5O[C@H](CO)[C@@H](O[C@@H]6O[C@H](CO)[C@@H](O)[C@H](O)[C@H]6O)[C@H](O)[C@H]5O)[C@H](O)C[C@]4(C)[C@H]3CC[C@]12C,<50%,,,4 µg/mL,8 µg/mL,Toxic,Toxic
CC(C)CCC[C@@H](C)[C@H]1CC[C@H]2[C@@H]3CC[C@H]4C[C@@H](O[C@@H]5O[C@H](CO)[C@@H](O[C@@H]6O[C@H](CO)[C@@H](O)[C@H](O)[C@H]6O)[C@H](O)[C@H]5O)CC[C@]4(C)[C@H]3CC[C@]12C,<50%,,,> 125 µg/mL,> 125 µg/mL,,
CC(C)CCC[C@@H](C)[C@H]1CC[C@H]2[C@@H]3CC[C@H]4C[C@@H](O[C@@H]5O[C@H](CO)[C@@H](O)[C@H](O)[C@H]5O)[C@H](O)C[C@]4(C)[C@H]3CC[C@]12C,<50%,<50%,<50%,,,,
C[C@@H]1CC[C@]2(C[C@H]3C[C@H]4[C@@H]5CC[C@H]6C[C@@H](O[C@@H]7O[C@H](CO)[C@@H](O[C@@H]8O[C@H](CO)[C@@H](O)[C@H](O)[C@H]8O)[C@H](O)[C@H]7O)[C@H](O)C[C@]6(C)[C@H]5CC[C@]4(C)[C@H]3[C@@H]2C)OC1,,,,,,Non-toxic,Non-toxic
CC(C)CCC[C@@H](C)[C@H]1CC[C@H]2[C@@H]3CC[C@H]4C[C@@H](O[C@H]5O[C@H](CO)[C@@H](O)[C@H](O)[C@H]5O)CC[C@]4(C)[C@H]3CC[C@]12C,<50%,<50%,<50%,,,,
C[C@@H]1CC[C@]2(C[C@H]3C[C@H]4[C@@H]5CC[C@H]6C[C@@H](O[C@H]7O[C@H](CO)[C@@H](O[C@H]8O[C@H](CO)[C@@H](O)[C@H](O)[C@H]8O)[C@H](O)[C@H]7O)[C@H](O)C[C@]6(C)[C@H]5CC[C@]4(C)[C@H]3[C@@H]2C)OC1,<50%,<50%,<50%,,,,
CC(C)CCC[C@@H](C)[C@H]1CC[C@H]2[C@@H]3CC[C@H]4C[C@@H](O[C@H]5O[C@H](CO)[C@@H](O)[C@H](O)[C@H]5O)[C@H](O)C[C@]4(C)[C@H]3CC[C@]12C,<50%,<50%,<50%,,,,
CC(C)CCC[C@@H](C)[C@H]1CC[C@H]2[C@@H]3CC[C@H]4C[C@@H](O)CC[C@]4(C)[C@H]3CC[C@]12C,<50%,<50%,<50%,,,,
